Measured values collected from several papers.
Protocols differ between the studies behind these lines.
Enoyl-[acyl-carrier-protein] reductase [NADPH] FabI: Enoyl-[acyl-carrier-protein] reductase [NADPH] FabI (Staphylococcus aureus, UniProt Q6GI75)
CYP1A1: Cytochrome P450 1A1 (CYP1A1, Homo sapiens, UniProt P04798)
BCL2: Apoptosis regulator Bcl-2 (BCL2, Homo sapiens, UniProt P10415)

The Ki of NCCCC[C@H](NC(=O)[C@@H]1CCCN1C(=O)[C@@H]1CSSC[C@H](N)C(=O)N[C@@H](Cc2ccc(O)cc2)C(=O)N[C@@H](Cc2ccccc2)C(=O)N[C@@H](CCC(N)=O)C(=O)N[C@@H](CC(N)=O)C(=O)N1)C(=O)NCC(N)=O is reported as 1.8 nM (Vasopressin V1a receptor (AVPR1A, Homo sapiens, UniProt P37288); ligand displacement, radioligand; cell membranes).
CCc1cc(O)c(Oc2cccnc2F)cc1F has a Ki of 0.35 nM (Enoyl-[acyl-carrier-protein] reductase [NADPH] FabI; enzyme activity, inhibitor).
C#Cc1ccc2c(=O)cc(-c3ccccc3)oc2c1 has a Ki of 24 nM (CYP1A1; enzyme activity, inhibitor, fluorescence; 6 min, pH 7.6).
The Ki of CC[C@H](C)[C@H](NC(=O)[C@H](CCC(=O)O)NC(=O)[C@H](CC(=O)O)NC(=O)CNC(=O)[C@H](CC(C)C)NC(=O)[C@H](CCCNC(=N)N)NC(=O)[C@H](CCCNC(=N)N)NC(=O)[C@H](CC(C)C)NC(=O)CNC(=O)[C@H](CCC(N)=O)NC(=O)[C@@H](NC(=O)[C@H](CCSC)NC(=O)[C@H](Cc1c[nH]c2ccccc12)NC(=O)[C@@H](NC(=O)[C@H](CCC(=O)O)NC(=O)[C@@H]1CCCN1C(=O)[C@H](CCCNC(=N)N)NC(C)=O)[C@@H](C)CC)[C@@H](C)O)C(=O)N[C@@H](CC(N)=O)C(=O)N[C@@H](C)C(=O)N[C@@H](Cc1ccc(O)cc1)C(=O)N[C@@H](Cc1ccc(O)cc1)C(=O)N[C@@H](C)C(=O)N[C@@H](CCCNC(=N)N)C(N)=O is reported as roughly 2900 nM (BCL2; ligand displacement, FP).
N#Cc1cc(Br)ccc1Oc1ccc(Cl)cc1O has a Ki of 0.17 nM (Enoyl-[acyl-carrier-protein] reductase [NADPH] FabI; enzyme activity, inhibitor).
C#Cc1cccc(-c2cc(=O)c3ccccc3o2)c1 has a Ki of 41 nM (CYP1A1; enzyme activity, inhibitor, fluorescence; 6 min, pH 7.6).
CC[C@H](C)[C@H](NC(=O)[C@H](CCCCN)NC(=O)[C@H](CCCNC(=N)N)NC(=O)[C@H](CC(C)C)NC(=O)[C@H](CCC(N)=O)NC(=O)[C@H](C)NC(=O)[C@H](C)NC(=O)[C@H](Cc1ccccc1)NC(=O)[C@H](CCC(=O)O)NC(=O)[C@@H]1CCCN1C(=O)[C@@H]1CCCN1C(=O)[C@H](CC(C)C)NC(=O)[C@H](CCC(=O)O)NC(=O)[C@H](C)NC(C)=O)C(=O)NCC(=O)N[C@@H](CC(=O)O)C(=O)N[C@@H](CCCCN)C(=O)N[C@H](C(=O)N[C@@H](Cc1ccc(O)cc1)C(=O)N[C@@H](CS)C(N)=O)C(C)C gave a Ki of roughly 14000 nM (Bcl-2-like protein 2 (BCL2L2, Homo sapiens, UniProt Q92843); ligand displacement, FP).
CC[C@H](NC(=O)[C@H](CS(=O)(=O)CC1CC1)N[C@@H](c1ccc(F)cc1)C(F)(F)F)C(=O)C(=O)NC1CC1 gave a Ki of 0.04 nM (Cathepsin S (Ctss, Mus musculus, UniProt O70370); enzyme activity, inhibitor).
CC(C)=CCc1c(O)cc(O)c2c1O[C@H](c1ccc(O)cc1)CC2=O gave a Ki of 200 nM (CYP1A1; enzyme activity, inhibitor, fluorescence; 15 min, pH 7.4).
O=C(O)CCC(NC(=O)NC(CCCCNC(=O)CCCCCCC(=O)NC(CCCCNC(=O)CN1CCN(CC(=O)O)CCN(CC(=O)O)CCN(CC(=O)O)CC1)C(=O)OCc1ccccc1)C(=O)O)C(=O)O (stereo not drawn) gave a Ki of 2.9 nM (Glutamate carboxypeptidase 2 (FOLH1, Homo sapiens, UniProt Q04609); enzyme activity, inhibitor, fluorescence).
The Ki of CC[C@H](C)[C@H](NC(=O)[C@H](CCC(=O)O)NC(=O)[C@H](CC(=O)O)NC(=O)CNC(=O)[C@H](CC(C)C)NC(=O)[C@H](CCCNC(=N)N)NC(=O)[C@H](CCC(N)=O)NC(=O)[C@H](CC(C)C)NC(=O)[C@H](CO)NC(=O)[C@H](CCC(N)=O)NC(=O)[C@@H](NC(=O)[C@H](CC(C)C)NC(=O)[C@H](Cc1c[nH]c2ccccc12)NC(=O)[C@@H](NC(=O)[C@H](CCC(=O)O)NC(=O)[C@@H]1CCCN1C(=O)[C@H](CCCNC(=N)N)NC(C)=O)[C@@H](C)CC)[C@@H](C)O)C(=O)N[C@@H](CC(N)=O)C(=O)N[C@@H](C)C(=O)N[C@@H](Cc1ccc(O)cc1)C(=O)N[C@@H](Cc1ccc(O)cc1)C(=O)N[C@@H](C)C(=O)N[C@@H](CCCNC(=N)N)C(N)=O is reported as roughly 2700 nM (BCL2; ligand displacement, FP).
For COc1cc(O)c(CC=C(C)C)c2c1C(=O)CC(c1ccc(O)cc1)O2 (stereo not drawn), the Ki was 1600 nM (CYP1A1; enzyme activity, inhibitor, fluorescence; 15 min, pH 7.4).
